The values below come from ChEMBL document CHEMBL4152264, “Design, synthesis, antiproliferative activity and docking studies of quinazoline derivatives bearing 2,3-dihydro-indole or 1,2,3,4-tetrahydroquinoline as potential EGFR inhibitors” (Eur J Med Chem, 2018).

A word on the IC50: it is the concentration that gives 50% inhibition. Higher therefore signals a need for much substance.

One series has as its system A549. Put plainly: Antiproliferative activity against human A549 cells after 72 hrs by MTT assay. The format is functional, cell-based. The following applies: A549, 72 h. Background: Formazan colour is commonly taken as a measure of viable cells.
`C=CC(=O)Nc1cc2c(N3CCc4ccccc43)ncnc2cc1OC`: inhibition was half-maximal at 5.58 µM (IC50).
Still for that read-out and setting: then `CC(C)/C=C/C(=O)Nc1cc2c(N3CCc4ccccc43)ncnc2cc1O[C@@H]1CCOC1`, with 8.52 µM; and `COc1cc2ncnc(N3CCc4ccccc43)c2cc1NC(=O)/C=C/CN1CCN(C)CC1`, with 5.36 µM.
Same read-out and setting: next, `CC/C=C/C(=O)Nc1cc2c(N3CCc4ccccc43)ncnc2cc1O[C@@H]1CCOC1`: 10.9 µM; `COc1cc2ncnc(N3CCCc4ccccc43)c2cc1NC(=O)/C=C/CN1CCN(C)CC1`: 7.83 µM; `C=C(C)C(=O)Nc1cc2c(N3CCc4ccccc43)ncnc2cc1OC`: 7.32 µM.
On to `CC(C)=CC(=O)Nc1cc2c(N3CCCc4ccccc43)ncnc2cc1O[C@@H]1CCOC1`, for which the IC50 was determined as 7.91 µM.
On the same count and under the same terms, then `CN1CCN(C/C=C/C(=O)Nc2cc3c(N4CCc5ccccc54)ncnc3cc2O[C@@H]2CCOC2)CC1`, with 6.09 µM.
Still for that read-out and setting: then `COc1cc2ncnc(N3CCc4ccccc43)c2cc1NC(=O)/C=C/CN(C)C`, with 2.04 µM; and `C/C=C/C(=O)Nc1cc2c(N3CCCc4ccccc43)ncnc2cc1O[C@@H]1CCOC1`, with 10.8 µM; and `CCC/C=C/C(=O)Nc1cc2c(N3CCc4ccccc43)ncnc2cc1OC`, with 2.92 µM.
Same read-out and setting: then `O=C(/C=C/CN1CCCC1)Nc1cc2c(N3CCc4ccccc43)ncnc2cc1O[C@@H]1CCOC1`, with 2.23 µM; and `CC/C=C/C(=O)Nc1cc2c(N3CCCc4ccccc43)ncnc2cc1OC`, with 5.03 µM; and `C=C(C)C(=O)Nc1cc2c(N3CCc4ccccc43)ncnc2cc1O[C@@H]1CCOC1`, with 16.6 µM.
In turn, `COc1cc2ncnc(N3CCc4ccccc43)c2cc1NC(=O)/C=C/C(C)C` returned an IC50 of 6.41 µM.
Turning to `CC(C)/C=C/C(=O)Nc1cc2c(N3CCCc4ccccc43)ncnc2cc1O[C@@H]1CCOC1`, the 50% inhibitory concentration (IC50) was 6.82 µM.
The same measure, in the same setting: next, `O=C(/C=C/CN1CCCCC1)Nc1cc2c(N3CCCc4ccccc43)ncnc2cc1O[C@@H]1CCOC1`: 3.67 µM.

Test system in a further series: not listed separately
Put plainly: Solubility of the compound in water. It is filed as physicochemical. As to conditions: buffer.
For the compound `C=CC(=O)Nc1cc2c(N3CCc4ccccc43)ncnc2cc1OC`, the solubility entry is listed as “Insoluble”.
Same read-out and setting: next, `CC(C)/C=C/C(=O)Nc1cc2c(N3CCc4ccccc43)ncnc2cc1O[C@@H]1CCOC1`: “Insoluble”.
Still for that read-out and setting: next, `CC/C=C/C(=O)Nc1cc2c(N3CCc4ccccc43)ncnc2cc1O[C@@H]1CCOC1`: “Insoluble”; `C=C(C)C(=O)Nc1cc2c(N3CCc4ccccc43)ncnc2cc1OC`: “Insoluble”; `CC(C)=CC(=O)Nc1cc2c(N3CCCc4ccccc43)ncnc2cc1O[C@@H]1CCOC1`: “Insoluble”.
Still for that read-out and setting: then `C/C=C/C(=O)Nc1cc2c(N3CCCc4ccccc43)ncnc2cc1O[C@@H]1CCOC1`, with “Insoluble”; and `CCC/C=C/C(=O)Nc1cc2c(N3CCc4ccccc43)ncnc2cc1OC`, with “Insoluble”; and `CC/C=C/C(=O)Nc1cc2c(N3CCCc4ccccc43)ncnc2cc1OC`, with “Insoluble”.
`C=C(C)C(=O)Nc1cc2c(N3CCc4ccccc43)ncnc2cc1O[C@@H]1CCOC1`: the solubility result is “Insoluble”.
Still for that read-out and setting: then `COc1cc2ncnc(N3CCc4ccccc43)c2cc1NC(=O)/C=C/C(C)C`, with “Insoluble”.
For the compound `CC(C)/C=C/C(=O)Nc1cc2c(N3CCCc4ccccc43)ncnc2cc1O[C@@H]1CCOC1`, the solubility entry is “Insoluble”.

For another series, the system named is MCF7. Put plainly: Antiproliferative activity against human MCF7 cells after 72 hrs by MTT assay. The following applies: MCF7, 72 h. The format is functional, cell-based.
For `C=CC(=O)Nc1cc2c(N3CCc4ccccc43)ncnc2cc1OC`, the midpoint of inhibition, the IC50, lay at 11.7 µM. This lies in the double-digit micromolar range.
Same read-out and setting: next, `CC(C)/C=C/C(=O)Nc1cc2c(N3CCc4ccccc43)ncnc2cc1O[C@@H]1CCOC1`: 9.88 µM; `COc1cc2ncnc(N3CCc4ccccc43)c2cc1NC(=O)/C=C/CN1CCN(C)CC1`: 6.43 µM.
Take `CC/C=C/C(=O)Nc1cc2c(N3CCc4ccccc43)ncnc2cc1O[C@@H]1CCOC1`: the IC50 turned out to be 8.84 µM.
On the same count and under the same terms, then `COc1cc2ncnc(N3CCCc4ccccc43)c2cc1NC(=O)/C=C/CN1CCN(C)CC1`, with 8.56 µM; and `C=C(C)C(=O)Nc1cc2c(N3CCc4ccccc43)ncnc2cc1OC`, with 11.1 µM.
The same measure, in the same setting: then `CC(C)=CC(=O)Nc1cc2c(N3CCCc4ccccc43)ncnc2cc1O[C@@H]1CCOC1`, with 11.1 µM; and `CN1CCN(C/C=C/C(=O)Nc2cc3c(N4CCc5ccccc54)ncnc3cc2O[C@@H]2CCOC2)CC1`, with 5.35 µM.
The same measure, in the same setting: then `COc1cc2ncnc(N3CCc4ccccc43)c2cc1NC(=O)/C=C/CN(C)C`, with 3.37 µM; and `C/C=C/C(=O)Nc1cc2c(N3CCCc4ccccc43)ncnc2cc1O[C@@H]1CCOC1`, with 5.93 µM; and `CCC/C=C/C(=O)Nc1cc2c(N3CCc4ccccc43)ncnc2cc1OC`, with 3.16 µM.
The compound `O=C(/C=C/CN1CCCC1)Nc1cc2c(N3CCc4ccccc43)ncnc2cc1O[C@@H]1CCOC1` returned an IC50 of 2.31 µM.
The same measure, in the same setting: then `CC/C=C/C(=O)Nc1cc2c(N3CCCc4ccccc43)ncnc2cc1OC`, with 2.87 µM; and `C=C(C)C(=O)Nc1cc2c(N3CCc4ccccc43)ncnc2cc1O[C@@H]1CCOC1`, with 14.7 µM.
Still for that read-out and setting: next, `COc1cc2ncnc(N3CCc4ccccc43)c2cc1NC(=O)/C=C/C(C)C`: 6.78 µM.
With `CC(C)/C=C/C(=O)Nc1cc2c(N3CCCc4ccccc43)ncnc2cc1O[C@@H]1CCOC1`, the IC50 came to 4.68 µM.
On the same count and under the same terms, then `O=C(/C=C/CN1CCCCC1)Nc1cc2c(N3CCCc4ccccc43)ncnc2cc1O[C@@H]1CCOC1`, with 4.45 µM.

The next series has as its system PC-3. Briefly: Antiproliferative activity against human PC3 cells after 72 hrs by MTT assay. The format is functional, cell-based. As to conditions: PC-3, 72 h. In outline:
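Cells grown in MEM with 10% FBS. About 4×10³ cells per well seeded and incubated 24 h at 37 °C, 5% CO₂. Compounds added at indicated final concentrations for 72 h. MTT at 5 µg/mL final for 4 h at 37 °C. Formazan dissolved in DMSO, absorbance read at 492 nm with 630 nm reference. Tested three times; IC50 is the mean of two determinations.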
`C=CC(=O)Nc1cc2c(N3CCc4ccccc43)ncnc2cc1OC` showed an IC50 of 5.94 µM.
In the case of `CC(C)/C=C/C(=O)Nc1cc2c(N3CCc4ccccc43)ncnc2cc1O[C@@H]1CCOC1`, the IC50 was 11.2 µM.
Take `COc1cc2ncnc(N3CCc4ccccc43)c2cc1NC(=O)/C=C/CN1CCN(C)CC1`: the IC50 was 9.18 µM. This IC50 and that of the compound before are within 1.5-fold of each other.
In turn, `CC/C=C/C(=O)Nc1cc2c(N3CCc4ccccc43)ncnc2cc1O[C@@H]1CCOC1` registered an IC50 of 9.59 µM. The IC50 values of the last two compounds are within 1.5-fold of each other.
The compound `COc1cc2ncnc(N3CCCc4ccccc43)c2cc1NC(=O)/C=C/CN1CCN(C)CC1` returned an IC50 of 6.26 µM.
Still for that read-out and setting: then `C=C(C)C(=O)Nc1cc2c(N3CCc4ccccc43)ncnc2cc1OC`, with 4.83 µM.
Same read-out and setting: next, `CC(C)=CC(=O)Nc1cc2c(N3CCCc4ccccc43)ncnc2cc1O[C@@H]1CCOC1`: 9.02 µM; `CN1CCN(C/C=C/C(=O)Nc2cc3c(N4CCc5ccccc54)ncnc3cc2O[C@@H]2CCOC2)CC1`: 4.21 µM.
Same read-out and setting: next, `COc1cc2ncnc(N3CCc4ccccc43)c2cc1NC(=O)/C=C/CN(C)C`: 2.19 µM; `C/C=C/C(=O)Nc1cc2c(N3CCCc4ccccc43)ncnc2cc1O[C@@H]1CCOC1`: 9.35 µM.
`CCC/C=C/C(=O)Nc1cc2c(N3CCc4ccccc43)ncnc2cc1OC` had a 50% inhibitory concentration (IC50) of 4.24 µM.
`O=C(/C=C/CN1CCCC1)Nc1cc2c(N3CCc4ccccc43)ncnc2cc1O[C@@H]1CCOC1` yielded an IC50 of 1.51 µM.
Compound `CC/C=C/C(=O)Nc1cc2c(N3CCCc4ccccc43)ncnc2cc1OC` showed an IC50 of 6.31 µM. This IC50 is about 4.2-fold higher than that of the compound before.
On the same count and under the same terms, then `C=C(C)C(=O)Nc1cc2c(N3CCc4ccccc43)ncnc2cc1O[C@@H]1CCOC1`, with 4.91 µM.
On the same count and under the same terms, then `COc1cc2ncnc(N3CCc4ccccc43)c2cc1NC(=O)/C=C/C(C)C`, with 6.53 µM.
As for `CC(C)/C=C/C(=O)Nc1cc2c(N3CCCc4ccccc43)ncnc2cc1O[C@@H]1CCOC1`, half-maximal inhibition (IC50) was put at 8.51 µM.
Same read-out and setting: then `O=C(/C=C/CN1CCCCC1)Nc1cc2c(N3CCCc4ccccc43)ncnc2cc1O[C@@H]1CCOC1`, with 3.63 µM.
